The values below come from ChEMBL document CHEMBL4477186, “Structurally Diverse Metabolites from the Soft Coral Sinularia verruca Collected in the South China Sea” (J Nat Prod, 2016).

The subject of test [1] is Human immunodeficiency virus 1. Briefly: Antiviral activity against HIV1 infected in human CEM-SS cells assessed as inhibition of virus-induced cytopathic effect after 6 days by XTT assay. The settings on record: for EC50: Human immunodeficiency virus 1, CEM-SS, 144 h. The class given is functional, organism-based. Put shortly:
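NCI XTT-tetrazolium primary anti-HIV screen. CEM-SS cells kept in phenol red-free RPMI 1640 with 5% FBS, gentamicin and 2 mM L-glutamine; 1 × 10⁴ cells per well infected with HIV-1 RF (Haitian variant) at MOI 0.6. Compounds predissolved in DMSO, diluted in medium; AZT positive control. Quadruplicate infected wells, 6 days, 37 °C, 5% CO₂; cell growth by XTT; EC50 and maximal protection derived.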
In general terms: Protection from cytopathic effect is a common read-out in antiviral testing.

Test [2] relates to Peritoneal macrophage. Briefly: Antiinflammatory activity against C57BL6J mouse peritoneal macrophages assessed as inhibition of LPS-induced NO production at 30 uM incubated for 1 hr followed by stimulation with LPS for 24 hrs by Griess assay. In kind it is functional. In short, it runs like this:
(§1)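 Mouse peritoneal macrophages stimulated with lipopolysaccharide; nitric oxide production measured following an earlier protocol. Test compounds taken from 30 mM DMSO stocks and diluted to 1–30 μM final. Dexamethasone in DMSO served as positive control.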
(Nitrite, measured by Griess reagent, commonly stands in for NO production.)

The test system of the next test is CEM-SS. The test is described as follows: Cytotoxicity against human CEM-SS cells assessed as growth inhibition after 6 days by XTT assay. The class given is cell-based. The settings on record: 144 h. In short, it runs like this:
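Uninfected CEM-SS cells (1 × 10⁴ per well, duplicate wells) grown alongside the infected cultures in phenol red-free RPMI 1640 with 5% FBS, gentamicin and 2 mM L-glutamine. Compounds diluted from DMSO into medium. Incubation 6 days at 37 °C under 5% CO₂; growth estimated by XTT read-out; IC50 derived.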
(In general: Formazan colour is commonly taken as a measure of viable cells.)

For test [3], the system named is Peritoneal macrophage. Briefly: Antiinflammatory activity against C57BL6J mouse peritoneal macrophages assessed as inhibition of LPS-induced NO production incubated for 1 hr followed by stimulation with LPS for 24 hrs by Griess assay. The class given is functional, cell-based. In short, it runs like this: as §1

Calls of active or inactive are those of the source. The calls are words filed in the database; no cut-off is given here. Bounds are passed on as bounds.

One may read the inhibition as the drop in the measured response relative to a control, in per cent. Turning to `CC(=O)CC/C=C(/C)C[C@@H]1CC(C)(C)CC1=O`, the inhibition result in test [1] was “inactive”. Also, the inhibition at 30 µM in the test on Peritoneal macrophage [2] was less than 50%.

As for `C/C1=C/C2=C(CC(C)(C)C2)[C@H](C)CC[C@@H]1O`, the inhibition entry in test [1] is “inactive”. The inhibition at 30 µM in the test on Peritoneal macrophage [2] is less than 50%.

Regarding `CCOC(=O)C1=CN2CC[C@]3(O)c4ccccc4N([C@H]1C)[C@H]23`, the inhibition result in test [1] was “inactive”. Besides, in the test with Peritoneal macrophage [2], the inhibition at 30 µM is less than 50%.

In general, IC50 refers to the point on the concentration scale where inhibition reaches its midpoint. A word on the EC50: it is the concentration that produces a half-maximal response. Turning to `CCCCC[C@@]1(O)C(C)=C(C)C(=O)[C@H]1COCC` (relative stereo), in the test with CEM-SS, the IC50 was 66 µM. In test [1], the “%max” value came to 75% and the EC50 was 30 µM. Moreover, the IC50 in the test with Peritoneal macrophage [3] was determined as 26 µM.

In the case of `CCCCC[C@]1(O)OC(=O)C(C)=C1C`, the inhibition result in test [1] was “inactive”. Moreover, the inhibition at 30 µM in the test on Peritoneal macrophage [2] was less than 50%.

As to `COC(=O)C(C)CCCC1(C)CCc2c(C)c(O)c(C)c(C)c2O1` (stereo not given), the inhibition entry in test [1] is “inactive”. Moreover, the inhibition at 30 µM in the test with Peritoneal macrophage [2] is less than 50%.

Consider `CCCCC[C@@]1(O)C(C)=C(C)C(=O)[C@H]1CO` (relative stereo), for which the IC50 in the test with CEM-SS was 79 µM. Moreover, in test [1], the “%max” value is given as 86% and the EC50 was 34 µM. Also, in the test on Peritoneal macrophage [3], the IC50 came out at 28 µM.

`CCO[C@@]1(CCCCCCCCCCCCC(=O)O)OC(=O)C(C)=C1C`: the inhibition entry in test [1] was “inactive”. Also, in the test with Peritoneal macrophage [2], the inhibition at 30 µM was less than 50%.

With `CCOC(=O)CC[C@]1(O)OC(=O)C(C)=C1C`, in test [1], the inhibition entry was “inactive”. In addition, the inhibition at 30 µM with Peritoneal macrophage [2] is less than 50%.

For the compound `COC(=O)C(C)CCCC(C)(O)CCC1=C(C)C(=O)C(C)=C(C)C1=O` (stereo not given), the inhibition result in test [1] was “inactive”. The inhibition at 30 µM in the test with Peritoneal macrophage [2] is less than 50%.

Regarding `CCCC[C@@H]1C(=O)C(C)=C(C)[C@]12CCC(=O)O2`, the inhibition entry in test [1] was “inactive”. Further, the inhibition at 30 µM in the test with Peritoneal macrophage [2] is less than 50%.

In the case of `C/C(=C\CC[C@]1(C)C=Cc2cc(O)c(C)cc2O1)Cc1cc(C)co1` [CAPILLOBENZOPYRANOL], the inhibition result in test [1] was “inactive”. In addition, the inhibition at 30 µM in the test on Peritoneal macrophage [2] was less than 50%.

As for `CC1=C[C@@]2(C=C(C)[C@@H]3CC[C@@]4(C)Oc5cc(C)c(O)cc5[C@@H]2[C@@H]34)OC1=O`, the inhibition entry in test [1] was “inactive”. In addition, the inhibition at 30 µM in the test with Peritoneal macrophage [2] is less than 50%.

As for `CCCC[C@@H]1C(=O)C(C)=C(C)[C@]1(O)CCC(=O)OCC`, the inhibition entry in test [1] is “inactive”. For the same compound, the IC50 in the test with Peritoneal macrophage [3] is 24 µM.

Take `CCOC(=O)CCCCCCCCCCCC[C@]1(O)OC(=O)C(C)=C1C`: the inhibition result in test [1] is “inactive”. Moreover, the inhibition at 30 µM with Peritoneal macrophage [2] was less than 50%.

Take `C[C@@H]1CC[C@]2(O)O[C@]13CC(C)(C)CC3=C[C@@]2(C)O`: the inhibition result in test [1] is “inactive”. The inhibition at 30 µM with Peritoneal macrophage [2] is less than 50%.

Regarding `C=C1C(=O)C(C)=C(C)[C@@]1(O)CCCCC`, the IC50 in the test on CEM-SS came to 6.3 µM. For the same compound, in test [1], the “%max” value came to 52% and the EC50 turned out to be 5.8 µM. The inhibition at 30 µM in the test with Peritoneal macrophage [2] was less than 50%.
